Experimental data: article PMC3517121 (Chembiochem : a European journal of chemical biology, 2011)
Where two headings read alike, the source gives them in different places.

Assays:
[1] = Solubility in water; type: physicochemical; conditions: qualitative statement
[2] = Molar absorption coefficient; type: physicochemical
How it was run: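 Test cross-linker concentration fixed by 1H NMR in DMSO-d6 with a known concentration of 1,2-dichloroethane, comparing the DCE methylene signal with the cross-linker α-methylene signal. The NMR solution was then diluted in DMSO or in 10 mM phosphate buffer pH 7.0, and UV-Vis spectra were recorded to calculate the molar absorption coefficient.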

[3] = cited from earlier work

With `CC(=O)Nc1ccc(N=Nc2ccc(-c3ccc(N=Nc4ccc(NC(C)=O)cc4)cc3)cc2)cc1` [BPDB(r), 4,4’-bis(4-acetamidophenyl)diazenylbiphenyl] the solubility in water [1] was “not soluble in water”.
In the case of `O=C(CCl)Nc1ccc(N=Nc2ccc(-c3ccc(N=Nc4ccc(NC(=O)CCl)cc4)cc3)cc2)cc1` [BPDB, 4,4’-bis(4-(2-chloroacetamido)phenyl)diazenylbiphenyl], the molar absorption coefficient ([2]; at 400 nm in DMSO) is reported as 60,000 M^-1cm^-1.
With `O=C(CCl)Nc1ccc(N=Nc2ccc(-c3ccc(N=Nc4ccc(NC(=O)CCl)cc4)cc3S(=O)(=O)O)c(S(=O)(=O)O)c2)cc1` [BPDBS, 4,4’-bis(4-(2-chloroacetamido)phenyl)diazenylbiphenyl-2,2’-disulfonate] the molar absorption coefficient ([2]; at 360 nm in sodium phosphate buffer, pH 7.0) was 45,000 M^-1cm^-1, the molar absorption coefficient ([2]; at 380 nm in DMSO) was 52,000 M^-1cm^-1 and the solubility in water [1] was “water-soluble”.
For `O=C(CCl)Nc1ccc(N=Nc2ccc(NC(=O)CCl)c(S(=O)(=O)O)c2)cc1S(=O)(=O)O` [BSBCA, 3,3’-bis(sulfonato)-4,4’-bis(chloroacetamide)azobenzene], the molar absorption coefficient [3] is given as 27,000 M^-1 cm^-1.
